Laboratory results: ChEMBL document CHEMBL1138107, “Novel non-nucleobase inhibitors of Staphylococcus aureus DNA polymerase IIIC” (Bioorg Med Chem Lett, 2006)
Converted amounts (≈) assume the structure as drawn.

Assays:
[1] = biological target: T1, DNA polymerase III PolC-type (Staphylococcus aureus) (UniProt P0C1P9); assay: Inhibition of DNA polymerase3C from Staphylococcus aureus at 100 uM
T1 sequence (whole entry): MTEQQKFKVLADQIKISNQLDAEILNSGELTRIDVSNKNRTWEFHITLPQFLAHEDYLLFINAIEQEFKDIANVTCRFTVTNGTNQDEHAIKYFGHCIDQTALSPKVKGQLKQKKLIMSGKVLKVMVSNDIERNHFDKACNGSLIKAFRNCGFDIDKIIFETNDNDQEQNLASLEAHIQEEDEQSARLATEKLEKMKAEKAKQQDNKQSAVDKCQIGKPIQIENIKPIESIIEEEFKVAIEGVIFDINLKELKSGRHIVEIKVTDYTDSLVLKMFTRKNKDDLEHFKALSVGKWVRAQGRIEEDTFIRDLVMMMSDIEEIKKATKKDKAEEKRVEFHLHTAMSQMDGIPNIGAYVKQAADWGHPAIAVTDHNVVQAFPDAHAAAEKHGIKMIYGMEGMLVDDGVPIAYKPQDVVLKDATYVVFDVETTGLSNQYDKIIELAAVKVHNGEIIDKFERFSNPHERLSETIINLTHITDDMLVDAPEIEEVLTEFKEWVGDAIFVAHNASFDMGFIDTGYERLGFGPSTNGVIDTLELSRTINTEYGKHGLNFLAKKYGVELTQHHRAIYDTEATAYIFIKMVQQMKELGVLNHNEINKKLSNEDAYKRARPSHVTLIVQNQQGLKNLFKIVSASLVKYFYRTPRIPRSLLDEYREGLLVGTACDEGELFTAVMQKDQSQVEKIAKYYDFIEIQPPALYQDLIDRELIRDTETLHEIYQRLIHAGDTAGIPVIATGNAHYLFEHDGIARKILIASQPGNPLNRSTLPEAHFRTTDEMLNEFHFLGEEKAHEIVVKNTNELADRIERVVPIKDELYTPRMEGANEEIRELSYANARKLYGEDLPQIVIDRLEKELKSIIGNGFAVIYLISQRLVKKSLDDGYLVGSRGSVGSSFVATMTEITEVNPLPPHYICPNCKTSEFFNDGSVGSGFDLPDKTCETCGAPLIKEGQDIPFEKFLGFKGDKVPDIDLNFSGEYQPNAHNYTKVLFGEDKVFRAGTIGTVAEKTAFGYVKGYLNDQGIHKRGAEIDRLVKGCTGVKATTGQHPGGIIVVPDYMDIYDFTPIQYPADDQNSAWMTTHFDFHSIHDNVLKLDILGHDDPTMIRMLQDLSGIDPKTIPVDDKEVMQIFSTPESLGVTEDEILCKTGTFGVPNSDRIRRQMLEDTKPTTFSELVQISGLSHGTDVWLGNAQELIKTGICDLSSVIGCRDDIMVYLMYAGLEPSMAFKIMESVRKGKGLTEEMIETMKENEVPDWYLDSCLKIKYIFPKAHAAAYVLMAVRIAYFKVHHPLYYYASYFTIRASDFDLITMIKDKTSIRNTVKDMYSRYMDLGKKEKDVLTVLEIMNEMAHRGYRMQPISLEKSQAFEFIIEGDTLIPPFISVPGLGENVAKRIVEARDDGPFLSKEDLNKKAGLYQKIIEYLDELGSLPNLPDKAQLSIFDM
In short: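 PolC oligonucleotide-primed incorporation of [³H]dTTP was run with 125 ng purified enzyme for 30 min at 37 °C. It was quenched with EDTA, filter-bound on DE81 and counted by liquid scintillation. Compounds were screened in triplicate at 10, 50 and 100.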

Staphylococcus aureus [2] = assay: Antimicrobial activity against Staphylococcus aureus (RN4220); format: functional; conditions: read-out: MIC
HeLa = assay: Cytotoxicity against HeLa cell line by MTS assay; format: functional, cell-based; conditions: Homo sapiens
In short: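 HeLa cells (2 × 10⁴/well) in DMEM with 1% bovine growth serum were exposed to compound at 100, 50, 25 and 12.5 for 18 h at 37 °C under 5% CO₂. Viability was read as MTS reduction to formazan, by absorbance at 490 nm.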

Staphylococcus aureus [3] = assay: Antimicrobial activity against Staphylococcus aureus (RN4220) in presence of 50% of human serum; format: functional
[4] = biological target: T2, DNA polymerase III PolC-type (Staphylococcus aureus, UniProt P0C1P9); assay: Inhibition of DNA polymerase3C from Staphylococcus aureus
T2 sequence (P0C1P9 whole entry): T1 sequence (whole entry)
In short: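 Purified PolC (125 ng) started the reaction with a double-stranded oligonucleotide substrate, dATP, dCTP, low dGTP and [³H]dTTP (1 Ci/mmol) in Tris-HCl pH 7.5 buffer with glycerol, EDTA, DTT, IgG and 8 mM MgCl₂. Incubation was 30 min at 37 °C, stopped with 20 mM EDTA, then spotted on DE81 filters, washed and counted by scintillation. IC50 came from a 12-point, roughly 2-fold serial dilution, run in triplicate.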

Staphylococcus aureus [5] = assay: Inhibition of DNA replication utilizing Staphylococcus aureus replication proteins in presence of reduced dATP concentrations; format: functional, organism-based
In short: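 The replication assay used a singly primed circular ssM13 template copied by S. aureus PolC, with β clamp, δδ′/τ clamp loader and SSB. [³H]dTTP incorporation was measured in streptavidin-coated scintillation plates, with the dATP concentration reduced to sensitize the assay to dATP analogs.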

Oc1nc(Nc2ccc3c(c2)CCC3)nc(Cl)c1CCCc1ccccc1
inhibition [1]: 46% | MIC (Staphylococcus aureus [2]): 16 µg/mL (≈ 42.1 µM) | Activity (HeLa): Not toxic | MIC (Staphylococcus aureus [3]): > 128 µg/mL

C=CCc1c(O)nc(Nc2ccc3c(c2)CCC3)[nH]c1=O
IC50 [4]: 31 µM

CCc1cc(Nc2nc(N)c(CCCc3ccccc3)c(O)n2)ccc1C
inhibition [1]: 12% | MIC (Staphylococcus aureus [2]): > 128 µg/mL | Activity (HeLa): Not toxic | IC50 (Staphylococcus aureus [5]): 7.9 µM | MIC (Staphylococcus aureus [3]): > 128 µg/mL

C=CCCc1c(O)nc(Nc2ccc3c(c2)CCC3)nc1O
inhibition [1]: 87% | MIC (Staphylococcus aureus [2]): 8 µg/mL (≈ 26.9 µM) | IC50 [4]: 17.9 µM | Activity (HeLa): Not toxic

O=c1[nH]c(Nc2ccc3c(c2)CCC3)nc(O)c1CCCOc1ccc([N+](=O)[O-])cc1
IC50 [4]: 2.6 µM

C=CCc1c(N)nc(Nc2ccc(C)c(CC)c2)[nH]c1=O
IC50 [4]: 164 µM

OCCCc1c(O)nc(Nc2ccc3c(c2)CCC3)nc1O
inhibition [1]: 74% | MIC (Staphylococcus aureus [2]): 128 µg/mL (≈ 425 µM) | Activity (HeLa): Not toxic

C=CCCCCc1c(O)nc(Nc2ccc3c(c2)CCC3)nc1O
inhibition [1]: 81% | MIC (Staphylococcus aureus [2]): 16 µg/mL (≈ 49.2 µM) | Activity (HeLa): Not toxic

C=CCc1c(O)nc(Nc2ccc3c(c2)CCC3)nc1Cl
inhibition [1]: 53% | MIC (Staphylococcus aureus [2]): 1 µg/mL (≈ 3.31 µM) | Activity (HeLa): Not toxic | MIC (Staphylococcus aureus [3]): > 128 µg/mL

N#Cc1ccc(OCCCc2c(O)nc(Nc3ccc4c(c3)CCC4)nc2O)cc1
inhibition [1]: 91% | MIC (Staphylococcus aureus [2]): 8 µg/mL (≈ 19.9 µM) | Activity (HeLa): Not toxic

Oc1nc(Nc2ccc3c(c2)CCC3)nc(O)c1CCCN1CCCCC1
inhibition [1]: 69% | MIC (Staphylococcus aureus [2]): 128 µg/mL (≈ 347 µM) | Activity (HeLa): Not toxic

Oc1nc(Nc2ccc3c(c2)CCC3)nc(O)c1Cc1ccccc1
inhibition [1]: 90% | MIC (Staphylococcus aureus [2]): 8 µg/mL (≈ 24 µM) | IC50 [4]: 37 µM | Activity (HeLa): Not toxic

O=[N+]([O-])c1ccc(OCCCc2c(O)nc(Nc3ccc4c(c3)CCC4)nc2O)nc1
inhibition [1]: 85% | MIC (Staphylococcus aureus [2]): 64 µg/mL (≈ 151 µM) | IC50 [4]: 5.1 µM | Activity (HeLa): Not toxic

COC(=O)c1ccc(OCCCc2c(O)nc(Nc3ccc4c(c3)CCC4)nc2O)cc1
inhibition [1]: 74% | MIC (Staphylococcus aureus [2]): 64 µg/mL (≈ 147 µM) | Activity (HeLa): Not toxic

C=CCCCc1c(O)nc(Nc2ccc3c(c2)CCC3)nc1O
inhibition [1]: 89% | MIC (Staphylococcus aureus [2]): 16 µg/mL (≈ 51.4 µM) | Activity (HeLa): Not toxic

COc1ccc(OCCCc2c(O)nc(Nc3ccc4c(c3)CCC4)nc2O)cc1
inhibition [1]: 81% | MIC (Staphylococcus aureus [2]): 16 µg/mL (≈ 39.3 µM) | Activity (HeLa): Not toxic

Nc1cc(O)nc(Nc2ccc3c(c2)CCC3)n1
inhibition [1]: 5% | MIC (Staphylococcus aureus [2]): > 128 µg/mL | Activity (HeLa): Not toxic | MIC (Staphylococcus aureus [3]): > 128 µg/mL

Nc1ccc(OCCCc2c(O)nc(Nc3ccc4c(c3)CCC4)[nH]c2=O)cc1
IC50 [4]: 9 µM

C=CCc1c(N)nc(Nc2ccc(C)c(CC)c2)nc1O
inhibition [1]: 32% | MIC (Staphylococcus aureus [2]): 8 µg/mL (≈ 28.1 µM) | Activity (HeLa): Not toxic | IC50 (Staphylococcus aureus [5]): 7.7 µM | MIC (Staphylococcus aureus [3]): 32 µg/mL

N#Cc1ccc(OCCCc2c(O)nc(Nc3ccc4c(c3)CCC4)[nH]c2=O)cc1
IC50 [4]: 5.6 µM

O=[N+]([O-])c1ccc(OCCCc2c(O)nc(Nc3ccc4c(c3)CCC4)nc2O)cc1
inhibition [1]: 70% | MIC (Staphylococcus aureus [2]): 4 µg/mL (≈ 9.47 µM) | Activity (HeLa): Not toxic

Oc1nc(Nc2ccc3c(c2)CCC3)nc(O)c1CCCCc1ccccc1
inhibition [1]: 35% | MIC (Staphylococcus aureus [2]): > 128 µg/mL | Activity (HeLa): Not toxic

O=c1[nH]c(Nc2ccc3c(c2)CCC3)nc(O)c1CCCc1ccccc1
IC50 [4]: 3 µM

Nc1ccc(OCCCc2c(O)nc(Nc3ccc4c(c3)CCC4)nc2O)cc1
inhibition [1]: 83% | MIC (Staphylococcus aureus [2]): > 64 µg/mL | Activity (HeLa): Not toxic

CCCc1cnc(Nc2ccc3c(c2)CCC3)nc1O
inhibition [1]: 7% | MIC (Staphylococcus aureus [2]): > 128 µg/mL | Activity (HeLa): Not toxic | MIC (Staphylococcus aureus [3]): > 128 µg/mL

Oc1nc(Nc2ccc3c(c2)CCC3)nc(O)c1CCCCOc1ccccc1
inhibition [1]: 67% | MIC (Staphylococcus aureus [2]): 8 µg/mL (≈ 20.4 µM) | IC50 [4]: 14 µM | Activity (HeLa): Not toxic

Nc1nc(Nc2ccc3c(c2)CCC3)nc(O)c1Cc1ccccc1
inhibition [1]: 17% | MIC (Staphylococcus aureus [2]): > 128 µg/mL | Activity (HeLa): Not toxic | IC50 (Staphylococcus aureus [5]): > 100 µM | MIC (Staphylococcus aureus [3]): > 128 µg/mL

Oc1nc(Nc2ccc3c(c2)CCC3)nc(O)c1CCOc1ccccc1
inhibition [1]: 74% | MIC (Staphylococcus aureus [2]): 16 µg/mL (≈ 44 µM) | Activity (HeLa): Not toxic

COc1ccc(OCCCc2c(O)nc(Nc3ccc4c(c3)CCC4)[nH]c2=O)cc1
IC50 [4]: 11.6 µM

Oc1nc(Nc2ccc3c(c2)CCC3)nc(O)c1CCc1ccccc1
inhibition [1]: 68% | MIC (Staphylococcus aureus [2]): 8 µg/mL (≈ 23 µM) | IC50 [4]: 18 µM | Activity (HeLa): Not toxic

C=CCc1c(Cl)nc(Nc2ccc3c(c2)CCC3)[nH]c1=O
IC50 [4]: 2.3 µM

NCCCc1c(O)nc(Nc2ccc3c(c2)CCC3)nc1O
inhibition [1]: 40% | MIC (Staphylococcus aureus [2]): > 128 µg/mL | Activity (HeLa): Not toxic

O=C(O)c1ccc(OCCCc2c(O)nc(Nc3ccc4c(c3)CCC4)nc2O)cc1
inhibition [1]: 90% | MIC (Staphylococcus aureus [2]): > 128 µg/mL | Activity (HeLa): Not toxic

COc1cc(OCCCc2c(O)nc(Nc3ccc4c(c3)CCC4)nc2O)ccc1[N+](=O)[O-]
inhibition [1]: 72% | MIC (Staphylococcus aureus [2]): 8 µg/mL (≈ 17.7 µM) | Activity (HeLa): Not toxic

C=CCc1c(O)nc(Nc2ccc(C)c(CC)c2)[nH]c1=O
IC50 [4]: 7.7 µM

C=CCc1c(O)nc(Nc2ccc3c(c2)CCC3)nc1OC
inhibition [1]: 33% | MIC (Staphylococcus aureus [2]): 128 µg/mL (≈ 430 µM) | Activity (HeLa): Not toxic | MIC (Staphylococcus aureus [3]): > 128 µg/mL

CCc1cc(Nc2nc(O)c(CCCc3ccc(C#N)cc3OC)c(O)n2)ccc1C
inhibition [1]: 81% | MIC (Staphylococcus aureus [2]): 16 µg/mL (≈ 38.2 µM) | Activity (HeLa): Not toxic
